Laboratory results taken from ChEMBL document CHEMBL1150350, “Evaluation of the amino acid binding site of Mycobacterium tuberculosis glutamine synthetase for drug discovery” (Bioorg Med Chem, 2008).
Active and inactive are the calls of the source. The rule behind the calls is not given here.

Tests used:
[1] = test system: Mycobacterium tuberculosis; experiment: Activation of Mycobacterium tuberculosis glutamine synthetase at 1 mM in water
Outline: (§1)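 Unadenylylated MtGS from an E. coli expression strain, 7 nM subunit, in 50 mM HEPES-HCl pH 7.5 with 25 mM MgCl2, 1 mM ATP and 30 mM NH4Cl. Compound (water stock) was preincubated 20 min at RT, then 10 mM L-glutamate was added and the reaction run 60 min at RT. Released Pi was read at A635 minus a no-GS/no-ATP background. Triplicate; % of uninhibited; t-test, p<0.1.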

[2] = test system: Mycobacterium tuberculosis; experiment: Inhibition of Mycobacterium tuberculosis glutamine synthetase at 1 mM in DMSO
Outline: (§2)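 Compound from a DMSO stock (2% v/v DMSO final) was preincubated 20 min at RT with unadenylylated MtGS (7 nM subunit) in 50 mM HEPES-HCl pH 7.5, 25 mM MgCl2, 1 mM ATP and 30 mM NH4Cl. Started with 10 mM L-glutamate, 60 min at RT. Phosphate read at 635 nm, corrected by a compound-background plate lacking GS and ATP. Triplicate, % vs uninhibited enzyme.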

[3] = target: T1, Glutamine synthetase (Salmonella typhimurium (strain LT2 / SGSC1412 / ATCC 700720), UniProt P0A1P6); experiment: Inhibition of Salmonella Typhimurium glutamine synthetase by transferase assay; parameters: species or system Salmonella enterica subsp. enterica serovar Typhimurium
T1 sequence (P0A1P6 whole entry): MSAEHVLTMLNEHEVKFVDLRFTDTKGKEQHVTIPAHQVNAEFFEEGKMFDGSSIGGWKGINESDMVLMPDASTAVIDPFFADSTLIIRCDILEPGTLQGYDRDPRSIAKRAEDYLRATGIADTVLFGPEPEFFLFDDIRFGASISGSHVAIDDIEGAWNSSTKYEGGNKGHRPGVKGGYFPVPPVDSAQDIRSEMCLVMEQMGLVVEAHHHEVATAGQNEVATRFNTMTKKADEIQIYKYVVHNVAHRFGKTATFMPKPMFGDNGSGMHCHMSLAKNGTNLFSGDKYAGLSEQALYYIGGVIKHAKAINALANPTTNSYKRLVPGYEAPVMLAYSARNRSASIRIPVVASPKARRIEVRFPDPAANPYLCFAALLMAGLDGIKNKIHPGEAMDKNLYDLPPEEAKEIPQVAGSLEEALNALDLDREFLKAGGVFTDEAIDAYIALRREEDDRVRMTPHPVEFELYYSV

[4] = target: T2, Glutamine synthetase (Glycine max) (UniProt Q43760); experiment: Inhibition of soybean glutamine synthetase at 0.5 mM by transferase assay
T2 sequence (whole entry): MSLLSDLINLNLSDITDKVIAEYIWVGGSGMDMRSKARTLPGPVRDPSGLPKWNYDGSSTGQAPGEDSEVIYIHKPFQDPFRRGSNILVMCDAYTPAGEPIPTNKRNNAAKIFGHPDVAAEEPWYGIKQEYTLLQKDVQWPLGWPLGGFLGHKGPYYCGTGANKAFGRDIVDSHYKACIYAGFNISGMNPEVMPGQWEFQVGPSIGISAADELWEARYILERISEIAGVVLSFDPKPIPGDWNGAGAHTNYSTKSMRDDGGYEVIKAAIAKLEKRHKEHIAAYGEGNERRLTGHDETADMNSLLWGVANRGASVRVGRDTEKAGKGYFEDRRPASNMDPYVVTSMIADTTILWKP

[5] = test system: Mycobacterium tuberculosis; conditions: at 1 mM
[6] = organism: Ovis aries; experiment: Inhibition of sheep brain glutamine synthetase at 0.5 mM by transferase assay
[7] = Inhibition of Mycobacterium tuberculosis glutamine synthetase by transferase assay
[8] = test system: Mycobacterium tuberculosis; experiment: Activation of Mycobacterium tuberculosis glutamine synthetase at 0.50 mM in water; outline: as §1
[9] = organism: Ovis aries; experiment: Inhibition of sheep brain glutamine synthetase at 25 mM
[10] = test system: Mycobacterium tuberculosis; experiment: Inhibition of Mycobacterium tuberculosis glutamine synthetase at 0.90 mM in water; outline: as §1
[11] = test system: Mycobacterium tuberculosis; experiment: Inhibition of Mycobacterium tuberculosis glutamine synthetase at 0.50 mM in water; outline: as §1
[12] = test system: Mycobacterium tuberculosis; experiment: Inhibition of Mycobacterium tuberculosis glutamine synthetase at 0.93 mM in water; outline: as §1
[13] = test system: Escherichia coli; experiment: Inhibition of Escherichia coli glutamine synthetase at 1.1 mM
[14] = Inhibition of Escherichia coli glutamine synthetase by transferase assay
[15] = test system: Mycobacterium tuberculosis; experiment: Inhibition of Mycobacterium tuberculosis glutamine synthetase at 0.20 mM in water; outline: as §1
[16] = Inhibition of sheep brain glutamine synthetase by transferase assay; parameters: species or system Ovis aries
[17] = target: T3, Glutamine synthetase (Glycine max, UniProt Q43760); experiment: Inhibition of soybean glutamine synthetase by transferase assay
T3 sequence (Q43760 whole entry): T2 sequence (whole entry)

[18] = test system: Mycobacterium tuberculosis; experiment: Inhibition of Mycobacterium tuberculosis glutamine synthetase at 0.75 mM in DMSO; outline: as §2

## O=C(O)CNc1cccc(C(=O)O)c1
[1]
  Activity: Active

## CCOP(=O)(OCC)c1cccc(N[C@H](CO)C(=O)O)c1
[1]
  Activity: Active

## NC[C@H](O)CC[C@H](N)C(=O)O
[2]
  inhibition: 56%
[3]
  Ki: 40 µM
[4]
  inhibition: 21%
[5]
  inhibition: 58%
[6]
  inhibition: 22%
[7]
  IC50: 610 µM

## CCOP(=O)(OCC)c1cccc(N[C@@H](CO)C(=O)O)c1
[1]
  Activity: Active

## CSc1cccc(N[C@@H](CO)C(=O)O)c1
[8]
  Activity: Active

## O=C(O)CNc1ccc(O)c(S(=O)(=O)O)c1
[5]
  inhibition: 48%

## NS(=O)(=O)c1ccc2[nH]c(=O)[nH]c2c1
[2]
  inhibition: 24%

## CS(=O)(=O)CC[C@H](N)C(=O)O
[5]
  inhibition: 33%
[9]
  inhibition: 67%

## C[S+]([O-])c1cccc(N[C@@H](CO)C(=O)O)c1 (some centres undefined)
[5]
  inhibition: 13%

## CSc1cccc(NCC(=O)O)c1
[10]
  Activity: inactive

## C[S+]([O-])c1cccc(NCC(=O)O)c1 (centres undefined)
[5]
  inhibition: 30%

## CCOP(=O)(OCC)c1cccc(NCC(=O)O)c1
[2]
  inhibition: 42%

## NS(=O)(=O)c1cccc(N[C@@H](CO)C(=O)O)c1
[1]
  Activity: Active

## CSc1cccc(N[C@H](CO)C(=O)O)c1
[11]
  Activity: inactive

## NC(Cc1ccc(CP(=O)(O)O)cc1)C(=O)O (centres undefined)
[12]
  Activity: inactive

## NS(=O)(=O)c1cccc(N[C@H](CO)C(=O)O)c1
[5]
  inhibition: 33%

## N[C@@H](CCP(=O)(O)O)C(=O)O
[13]
  inhibition: 61%
[14]
  Ki: 54 µM

## NC(Cc1ccccc1CP(=O)(O)O)C(=O)O (centres undefined)
[15]
  Activity: inactive

## CP(=O)(O)CCC(N)C(=O)O (racemic) [GLUFOSINATE]
[7]
  IC50: 1.9 µM

## O=C(O)c1cccc(N[C@@H](CO)C(=O)O)c1
[1]
  Activity: Active

## C[S+]([O-])CC[C@H](N)C(=O)O (some centres undefined)
[9]
  inhibition: 11%

## O=C(O)c1cccc(N[C@H](CO)C(=O)O)c1
[1]
  Activity: Active

## O=C(O)c1cccc(NC(=O)c2nc[nH]n2)c1
[2]
  inhibition: 26%

## N[C@@H](CCNO)C(=O)O
[5]
  inhibition: 26%
[16]
  Ki: 7 µM
[17]
  Ki: 21 µM

## N[C@@H](CCCP(=O)(O)O)C(=O)O
[18]
  Activity: inactive
